The list is not random: actives were taken first. Their share in the collection is about 2.3%.
TRPC6 act: activators of mouse TRPC6 channel; HEK293-TRPC6 membrane potential dye fluorescence; stronger effect = higher value; 310,000 compounds, 0.13% hits; AID 2550; Q61143; B-score at 10 µM;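 active = B-score of the integrated fluorescence ratio above library mean plus 3 SD, and starting fluorescence ratio within library mean plus 5 SD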;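 note: higher score means more depolarization so channel activation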
Target sequence (Q61143 whole entry, looked up): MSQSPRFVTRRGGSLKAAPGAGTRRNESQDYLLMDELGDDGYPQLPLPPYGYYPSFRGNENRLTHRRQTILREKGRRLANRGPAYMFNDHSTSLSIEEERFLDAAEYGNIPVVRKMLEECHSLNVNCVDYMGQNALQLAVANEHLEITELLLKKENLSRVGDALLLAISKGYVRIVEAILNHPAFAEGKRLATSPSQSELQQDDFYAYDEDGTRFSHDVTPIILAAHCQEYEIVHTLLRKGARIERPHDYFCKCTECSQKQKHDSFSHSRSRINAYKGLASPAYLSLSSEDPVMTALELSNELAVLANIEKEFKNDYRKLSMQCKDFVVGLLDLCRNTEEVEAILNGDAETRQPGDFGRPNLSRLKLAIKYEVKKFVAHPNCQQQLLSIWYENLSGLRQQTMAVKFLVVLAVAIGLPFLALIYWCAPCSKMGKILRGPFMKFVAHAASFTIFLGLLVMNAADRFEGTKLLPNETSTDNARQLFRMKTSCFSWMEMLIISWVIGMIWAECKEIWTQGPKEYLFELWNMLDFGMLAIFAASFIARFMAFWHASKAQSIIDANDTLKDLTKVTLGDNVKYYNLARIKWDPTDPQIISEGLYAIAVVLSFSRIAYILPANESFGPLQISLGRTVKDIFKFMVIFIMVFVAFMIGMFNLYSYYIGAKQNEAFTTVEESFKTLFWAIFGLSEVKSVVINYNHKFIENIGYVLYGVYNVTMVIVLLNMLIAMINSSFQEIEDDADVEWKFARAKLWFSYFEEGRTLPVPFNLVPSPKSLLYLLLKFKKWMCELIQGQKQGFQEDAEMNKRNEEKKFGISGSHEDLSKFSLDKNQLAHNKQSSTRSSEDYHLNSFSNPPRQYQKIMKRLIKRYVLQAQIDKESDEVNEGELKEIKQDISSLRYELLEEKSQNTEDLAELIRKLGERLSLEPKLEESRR
TRPC4 potent: allosterically enhances the mouse TRPC4 cation channel; Q9QUQ5; HEK293 TRPC4beta/mu-opioid, DAMGO EC20, Fluo-4 Ca2+ flux; stronger effect = higher value; B-score at 10 µM; 310,000 compounds, 0.42% hits; AID 2227;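 active = B-score of calcium response area above 5 SD of library B-scores, with initial fluorescence ratio within 5 SD of library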
TRPC4 block: blocks the mouse TRPC4 cation channel; HEK293 TRPC4beta/mu-opioid, DAMGO-evoked Fluo4 calcium flux; stronger effect = lower value; 300,000 compounds, 0.39% hits; Q9QUQ5; B-score at 10 µM;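 active = B-score over 3 SD under the library average, no early fluorescence shift, positive overall ratio signal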
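System: stable TRPC4beta/mu-opioid receptor HEK293 cells; Dosing: single-point compound dosing; Measured by: Fluo4 Ca2+ flux fluorescence; Read-out basis: per-well B score of integrated baseline-normalized Fluo4 ratio.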
TRPC4 act: opens the mouse TRPC4 cation channel; Q9QUQ5; B-score at 10 µM; 310,000 compounds, 0.49% hits; AID 2237; HEK293 TRPC4beta/mu-opioid, Fluo4 calcium fluorescence; stronger effect = higher value;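 active = B-score above 5 SD of library B-scores, and initial fluorescence ratio not above library mean plus 5 SD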;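 note: positive B-score marks a calcium rise read as TRPC4 activation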
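Assay system – TRPC4beta and mu-opioid receptor HEK293 stable cells · Measured by – Fluo4 fluorescence, kinetic · Schedule – dye loading 45 min room temperature, 110 s kinetic read · Read-out – B-scored integrated calcium fluorescence ratio · Controls – buffer and maximal DAMGO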
TRPC6 inh: inhibitors of mouse TRPC6 channel | HEK293-TRPC6, membrane potential dye, ACh-evoked depolarization; stronger effect = lower value | B-score at 10 µM | 310,000 compounds, 1.1% hits;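 active = B-score under library mean minus 3 SD, initial fluorescence not abnormally high, positive integrated signal ratio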;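 note: B-score derived from integrated fluorescence ratio over the kinetic read; more negative B-score means stronger inhibition of depolarization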
TRPC4 spec 2: mouse TRPC4 off-target activity of TRPC6 inhibitors, second screen | shares compounds with TRPC6 inh | HEK293 TRPC4/MOR, membrane potential dye fluorescence; channel activated by saturating DAMGO dose | inhibition, % at 10 µM | 920 compounds, 42% hits | AID 2776;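 active = compounds whose fluorescence signal differed from control wells by over 3 SD, either direction, in both duplicate plates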
TRPC4 spec: selectivity of TRPC6 inhibitors: effect on mouse TRPC4; shares compounds with TRPC6 inh; HEK293 TRPC4/mu-opioid, membrane potential fluorescence; activity change, negative = inhibition, % at 10 µM; 920 compounds, 61% hits;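 active = rise or fall in signal beyond 3 SD of buffer-only wells in both replicate plates, either sign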;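 note: integrated kinetic ratio of fluorescence range over baseline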
HEK293 MPD ctr 2-1: parental HEK293 nonspecific activity of TRPC6 inhibitors, second screen | shares compounds with TRPC6 inh | parental HEK293 membrane potential dye fluorescence; maximal acetylcholine challenge after compound addition | signal change vs control, % at 10 µM | 920 compounds, 31% hits | AID 2779;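 active = membrane potential signal moving either way by over 3 SD of the maximum-effect control, in both duplicate plates, meaning non-specific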
HEK293 MPD ctr-1: parental HEK293 nonspecific activity of TRPC6 inhibitors | shares compounds with TRPC6 inh | parental HEK293 membrane potential dye fluorescence | membrane potential signal change, % at 10 µM | 920 compounds, 60% hits | AID 2780;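 active = membrane potential signal shifting up or down by more than 3 SD of buffer-only wells, on both duplicate plates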
HEK293 MPD ctr-2: parental HEK293 nonspecific activity of TRPC6 modulators | membrane potential signal change, % at 10 µM | AID 488924 | shares compounds with TRPC6 inh | membrane potential dye fluorescence | 2,400 compounds, 51% hits;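 active = membrane potential signal moves up or down beyond 5 SD from buffer-only wells, on both duplicate plates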
HEK293 MPD ctr 2-2: second check of TRPC6 modulator effects in parental HEK293 cells; inhibition, % at 10 µM; 2,400 compounds, 14% hits; membrane potential dye fluorescence; after compound, maximal acetylcholine stimulation; AID 488926; shares compounds with TRPC6 inh;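 active = membrane potential signal drops by more than 5 SD from the mean control signal, in both duplicate plates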
TRPC4/MOR mod: selectivity of TRPC6 modulators against mouse TRPC4; shares compounds with TRPC6 inh; HEK293 TRPC4/mu-opioid, membrane potential fluorescence; percent change from control (negative = decrease, positive = increase), % at 10 µM; 2,400 compounds, 69% hits;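 active = membrane potential signal moved up or down beyond 5 SD of buffer control wells, in both duplicate plates, actives on both sides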
TRPC4 ctr inh 2: second selectivity test of TRPC6 modulators against mouse TRPC4. inhibition, % at 10 µM. 2,400 compounds, 55% hits. HEK293 TRPC4/mu-opioid, membrane potential dye fluorescence; stimulated with maximal-effect DAMGO. shares compounds with TRPC6 inh;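 active = drop in membrane potential signal beyond 5 SD of the control wells in both duplicate plates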;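 note: TRPC4 counter screen for TRPC6 hits run under conditions tuned for TRPC6 not TRPC4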
TRPC6 inh conf: mouse TRPC6 inhibitor confirmation; HEK293-TRPC6, membrane potential dye, ACh-evoked depolarization; inhibition, % at 10 µM; shares compounds with TRPC6 inh; 3,300 compounds, 43% hits; AID 488960;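 active = fluorescence ratio falls more than 5 SD below the full-stimulation control mean, in both duplicate runs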;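 note: integrated fluorescence ratio of peak minus minimum over baseline after agonist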
TRPC6 act conf: confirmation of mouse TRPC6 activators. shares compounds with TRPC6 inh. activation, % at 10 µM. HEK293-TRPC6 membrane potential dye fluorescence, FDSS. 2,800 compounds, 11% hits;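 active = ratio signal rise beyond 5 SD above unstimulated control wells' mean, seen in both duplicate runs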
Of the large screens only hits and unclear results are named; the others gave an inactive call (follow-up assays come after a bar, where shown).

CCN1C(=O)/C(=C\N2CCCCCC2)SC1=S	TRPC6 inh -7.23 | TRPC4 spec 2 inactive | TRPC4 spec inactive | HEK293 MPD ctr 2-1 inactive | HEK293 MPD ctr-1 inactive | TRPC6 inh conf inactive | TRPC6 act conf inactive
COc1ccc(/C=C/C(=O)Nc2ccccc2C(=O)NCC(c2ccc(OC)cc2)N(C)C)cc1 (centres undefined)	TRPC4 block -7, TRPC4 act 48, TRPC6 inh -6.8 | TRPC4 spec 2 12% | TRPC4 spec 49% | HEK293 MPD ctr 2-1 inactive | HEK293 MPD ctr-1 inactive | TRPC6 inh conf inactive | TRPC6 act conf inactive
COc1ccc(OC)c(C(=O)NC(CC(N)=O)c2ccc(NC(C)C)c([N+](=O)[O-])c2)c1 (centres undefined)	none
Cc1ccc2c(c1)CCCN2C(=O)NC1CCCCC1	TRPC6 inh -6.89 | TRPC4 spec 2 inactive | TRPC4 spec inactive | HEK293 MPD ctr 2-1 inactive | HEK293 MPD ctr-1 inactive | TRPC6 inh conf inactive | TRPC6 act conf inactive
COC(=O)C1CN(C(=O)COc2cccc(C)c2C)c2ccccc2O1 (centres undefined)	TRPC6 inh -6 | HEK293 MPD ctr-2 98% | HEK293 MPD ctr 2-2 inactive | TRPC4/MOR mod 14% | TRPC4 ctr inh 2 inactive | TRPC6 inh conf inactive | TRPC6 act conf inactive
O=C(Nc1ccc(Cl)cc1)c1ccc(-n2cncn2)c([N+](=O)[O-])c1	TRPC6 inh -5.5 | HEK293 MPD ctr-2 -106% | HEK293 MPD ctr 2-2 inactive | TRPC4/MOR mod inactive | TRPC4 ctr inh 2 56% | TRPC6 inh conf inactive | TRPC6 act conf inactive
Cc1nnc(SCCn2c(N3CCN(C)CC3)nc3c2c(=O)n(C)c(=O)n3C)s1	TRPC6 inh -13 | HEK293 MPD ctr-2 -231% | HEK293 MPD ctr 2-2 96% | TRPC4/MOR mod -35% | TRPC4 ctr inh 2 59% | TRPC6 inh conf 72% | TRPC6 act conf inactive
COC(CNC(=O)c1ccc2c(c1)ncn2-c1cccc(F)c1)OC	none
c1ccc(-c2nc(N3CCCCCC3)c3ccccc3n2)nc1	TRPC6 inh -9.7 | HEK293 MPD ctr-2 -202.0% | HEK293 MPD ctr 2-2 70.0% | TRPC4/MOR mod -30.5% | TRPC4 ctr inh 2 73.0% | TRPC6 inh conf 62.5% | TRPC6 act conf inactive
CS(=O)(=O)c1ccc(Cl)c(NC(=O)COC(=O)c2cccc(S(=O)(=O)N3CCCCC3)c2)c1	TRPC6 inh -5.7 | HEK293 MPD ctr-2 inactive | HEK293 MPD ctr 2-2 inactive | TRPC4/MOR mod inactive | TRPC4 ctr inh 2 inactive | TRPC6 inh conf inactive | TRPC6 act conf inactive
COc1ccc(Cl)cc1NC(=O)CNC(c1ccccc1)c1ccccc1	none
Cc1cc2nc(N3CCN(C(=O)c4cccs4)CC3)sc2cc1C	none
CCC(C)c1ccc(NC(=O)C2CC3CCC2C3)cc1 (centres undefined)	none
Cc1cc(N2CCOCC2)nc2ccc(NC(=O)CCC(=O)N3CCCC(C)C3)cc12 (centres undefined)	TRPC6 inh -6 | HEK293 MPD ctr-2 -68% | HEK293 MPD ctr 2-2 inactive | TRPC4/MOR mod -18% | TRPC4 ctr inh 2 36% | TRPC6 inh conf inactive | TRPC6 act conf inactive
COc1ccc(CNCC(O)COc2ccc(C(C)(C)c3ccccc3)cc2)cc1 (centres undefined)	none
Cc1ccc(NC(=O)C2CCN(S(=O)(=O)c3ccc4[nH]c(=O)oc4c3)CC2)cc1F	TRPC6 inh -5.8 | HEK293 MPD ctr-2 inactive | HEK293 MPD ctr 2-2 inactive | TRPC4/MOR mod inactive | TRPC4 ctr inh 2 inactive | TRPC6 inh conf inactive | TRPC6 act conf inactive
Cc1cccc(C)c1NC(=O)CN(C)C(=O)c1ccccc1OCc1ccc(F)cc1	none
Cc1nc(CN2CCN(Cc3nc(C(c4ccccc4)c4ccccc4)no3)CC2)cs1	TRPC6 inh -6.4 | HEK293 MPD ctr-2 101% | HEK293 MPD ctr 2-2 inactive | TRPC4/MOR mod 10% | TRPC4 ctr inh 2 inactive | TRPC6 inh conf 48%
Cc1ccccc1OCC(=O)NCCS(=O)(=O)N1CCN(c2ccc(F)cc2)CC1	TRPC6 inh -10 | TRPC4 spec 2 inactive | TRPC4 spec inactive | HEK293 MPD ctr 2-1 inactive | HEK293 MPD ctr-1 inactive | TRPC6 inh conf 95%
Clc1ccc(-c2nc(NCCCN3CCOCC3)c3ccccc3n2)cc1	TRPC6 inh -6.65 | TRPC4 spec 2 71.5% | TRPC4 spec -23.8% | HEK293 MPD ctr 2-1 inactive | HEK293 MPD ctr-1 -328.0% | TRPC6 inh conf 61.1% | TRPC6 act conf inactive
Cc1cc(=O)oc2c(C)c(OC3CCCCC3=O)ccc12 (centres undefined)	none
c1ccc(Oc2cccc(OCCCCN3CCCC3)c2)cc1	TRPC6 inh -8.57 | TRPC4 spec 2 inactive | TRPC4 spec 5.8% | HEK293 MPD ctr 2-1 262.5% | HEK293 MPD ctr-1 5.1% | TRPC6 inh conf inactive
CCN(CCN(C)C)C(=O)c1ccc2c(c1NCCO)C(=O)c1ccccc1C2=O	TRPC6 inh -5.9 | HEK293 MPD ctr-2 -168% | HEK293 MPD ctr 2-2 inactive | TRPC4/MOR mod -34% | TRPC4 ctr inh 2 49% | TRPC6 inh conf 45% | TRPC6 act conf inactive
CC1(C)Nc2ccccc2C(=O)N1c1ccccc1	none
CCCCOc1ccc(-c2nnc(-c3cc[n+](C)cc3)o2)cc1	TRPC6 inh -8.2 | TRPC4 spec 2 inactive | TRPC4 spec -11% | HEK293 MPD ctr 2-1 -69% | HEK293 MPD ctr-1 -200% | TRPC6 inh conf inactive | TRPC6 act conf inactive
CCCCCC(=O)Nc1ccc(C(=O)COC(=O)CN2C(=O)NC3(CCCC3)C2=O)cc1	none

Screening results deposited in PubChem by Johns Hopkins Ion Channel Center.
